Results: article PMC6660416 (Cell, 2019)

Legend:
[1] = tested on: 5-HT2A-RLuc; assay: BRET association assay, 5-HT2A-RLuc and mVenus-nanobody; format: cell-based; details: 5-HT at 1μM or above
[2] = tested on: MRGPRX2; assay: Transcription factor reporter primary screen; format: cell-based; details: MRGPRX2 activated by (+)-morphine, 4 hrs post-ligand addition
[3] = tested on: R7 tTA; assay: tTA reporter assay; format: cell-based; details: increasing concentrations of DOX
In short: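 Six hours after transfection, cells were washed and dissociated with versene. They were resuspended in DMEM + 1% dialyzed FBS and plated on poly-L-lysine 384-well plates at 10,000 cells/well. Doxycycline HCl, prepared in plating media at 2x, was added for 20–22 hr overnight. Media was then removed and 1:20-diluted Bright-Glo luciferase reagent was added for luminescence read-out.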

[4] = target: 5-HT2A-Gαq (Homo sapiens, UniProt P28223+P50148); assay: Saturation radioligand binding assay with [3H]LSD

SMILES: NCCc1c[nH]c2ccc(O)cc12 [5-HT, serotonin]
- effect of agonist on VGS-Nb2 association to 5-HT2A [1]: no effect

SMILES: CN1CC[C@@]23c4c5ccc(O)c4O[C@@H]2[C@H](O)C=C[C@@H]3[C@@H]1C5 [(+)-morphine]
- SRE minimal promoter luciferase response [2]: 5 fold
- SRF minimal promoter luciferase response [2]: 5 fold

SMILES: C[C@H]1c2cccc(O)c2C(=O)C2=C(O)[C@]3(O)C(=O)C(C(N)=O)=C(O)[C@@H](N(C)C)[C@@H]3[C@@H](O)[C@@H]21 [DOX, doxycycline]
- sensitivity of R7 consensus tTA to doxycycline in TETO7-Rluc reporter [3]: completely resistant

SMILES: [3H]CN1C[C@H](C(=O)N(CC)CC)C=C2c3cccc4[nH]cc(c34)C[C@H]21 [[^3H]LSD, [N-Methyl-^3H]-Lysergic Acid Diethylamide]
- BMax ([4]; 5HT2A-Gaq membrane + 5uM VGS-Nb2): 1993 fmol/mg
- BMax ([4]; 5HT2A-Gaq membrane, vehicle): 1333 fmol/mg
